TRPC4 agonist: activators of mouse TRPC4 channel. Q9QUQ5. HEK293 TRPC4beta/mu-opioid, Fluo4 calcium fluorescence; active compounds read high. B-score at 10 µM. actives 0.49% (n = 310,000);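 active means B-score above 5 SD of library B-scores, and initial fluorescence ratio not above library mean plus 5 SD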;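 further: positive B-score marks a calcium rise read as TRPC4 activation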
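System: HEK293 cells stably co-expressing mouse TRPC4beta and mu-opioid receptor; Schedule: Fluo4 dye loading 45 min at room temperature, 110 s recording; Detection: Fluo4 fluorescence, kinetic; Evaluation: B-scored integrated calcium fluorescence ratio; Controls: buffer (low) and maximal DAMGO (high).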
TRPC6 activator: activates the mouse TRPC6 cation channel. Q61143. HEK293-TRPC6 membrane potential dye fluorescence; active compounds read high. B-score at 10 µM. actives 0.13% (n = 310,000). AID 2550;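 active means B-score of the integrated fluorescence ratio above library mean plus 3 SD, and starting fluorescence ratio within library mean plus 5 SD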;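 further: higher score means more depolarization so channel activation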
Target sequence (Q61143 whole entry, looked up): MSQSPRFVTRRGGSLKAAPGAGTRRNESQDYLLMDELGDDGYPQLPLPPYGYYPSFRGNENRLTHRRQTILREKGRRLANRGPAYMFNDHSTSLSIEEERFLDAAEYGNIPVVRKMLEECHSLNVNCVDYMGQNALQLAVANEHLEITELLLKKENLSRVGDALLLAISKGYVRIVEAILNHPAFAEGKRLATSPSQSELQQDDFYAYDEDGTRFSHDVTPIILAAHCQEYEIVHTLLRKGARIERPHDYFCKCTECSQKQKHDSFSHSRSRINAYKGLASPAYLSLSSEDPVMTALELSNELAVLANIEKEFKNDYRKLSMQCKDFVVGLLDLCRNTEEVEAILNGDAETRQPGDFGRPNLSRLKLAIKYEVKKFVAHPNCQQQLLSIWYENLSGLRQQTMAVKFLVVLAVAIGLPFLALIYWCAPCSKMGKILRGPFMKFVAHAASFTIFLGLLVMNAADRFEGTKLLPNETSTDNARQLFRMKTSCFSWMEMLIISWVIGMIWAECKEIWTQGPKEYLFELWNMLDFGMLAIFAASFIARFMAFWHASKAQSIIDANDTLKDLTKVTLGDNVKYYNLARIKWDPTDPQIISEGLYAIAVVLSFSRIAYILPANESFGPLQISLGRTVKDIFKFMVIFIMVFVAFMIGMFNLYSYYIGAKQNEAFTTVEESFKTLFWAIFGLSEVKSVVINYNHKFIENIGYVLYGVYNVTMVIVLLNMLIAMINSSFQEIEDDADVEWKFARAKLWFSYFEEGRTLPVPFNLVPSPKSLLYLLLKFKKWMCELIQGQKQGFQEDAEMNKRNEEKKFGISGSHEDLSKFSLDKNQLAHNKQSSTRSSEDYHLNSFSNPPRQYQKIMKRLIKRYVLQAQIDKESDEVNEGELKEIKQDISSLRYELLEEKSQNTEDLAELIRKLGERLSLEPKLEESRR
TRPC4 PAM: TRPC4 (mouse) allosteric potentiation; B-score at 10 µM; HEK293 TRPC4beta/mu-opioid, DAMGO EC20, Fluo-4 Ca2+ flux; active compounds read high; actives 0.42% (n = 310,000); Q9QUQ5;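 active means B-score of calcium response area above 5 SD of library B-scores, with initial fluorescence ratio within 5 SD of library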
TRPC4 inh: TRPC4 (mouse) channel inhibition; Q9QUQ5; HEK293 TRPC4beta/mu-opioid, DAMGO-evoked Fluo4 calcium flux; active compounds read low; B-score at 10 µM; actives 0.39% (n = 300,000); AID 2247;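 active means B-score over 3 SD under the library average, no early fluorescence shift, positive overall ratio signal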
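Assay system: HEK293 cells with stable TRPC4beta plus mu-opioid receptor expression; Probe or stimulus: DAMGO in two steps, submaximal then maximal; Dosing: single-point compound dosing; Measured by: Fluo4 calcium-dye fluorescence, kinetic read; Read-out basis: B score from integrated Fluo4 fluorescence ratio.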
TRPC6 inh: mouse TRPC6 channel inhibition. B-score at 10 µM. actives 1.1% (n = 310,000). AID 2553. Q61143. HEK293-TRPC6, membrane potential dye, ACh-evoked depolarization; active compounds read low;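 active means B-score under library mean minus 3 SD, initial fluorescence not abnormally high, positive integrated signal ratio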;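 further: B-score derived from integrated fluorescence ratio over the kinetic read; more negative B-score means stronger inhibition of depolarization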
TRPC4 spec 2: mouse TRPC4 off-target activity of TRPC6 inhibitors, second screen. shares compounds with TRPC6 inh. HEK293 TRPC4/MOR, membrane potential dye fluorescence; channel activated by saturating DAMGO dose. inhibition, % at 10 µM. actives 42% (n = 920). AID 2776;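 active means compounds whose fluorescence signal differed from control wells by over 3 SD, either direction, in both duplicate plates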
TRPC4 spec: tests whether TRPC6 inhibitors also affect mouse TRPC4 | shares compounds with TRPC6 inh | HEK293 TRPC4/mu-opioid, membrane potential fluorescence | activity change, negative = inhibition, % at 10 µM | actives 61% (n = 920) | AID 2777;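 active means rise or fall in signal beyond 3 SD of buffer-only wells in both replicate plates, either sign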;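 further: integrated kinetic ratio of fluorescence range over baseline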
HEK293 MPD ctr 2-1: second check of TRPC6 inhibitor effects in parental HEK293 cells; shares compounds with TRPC6 inh; parental HEK293 membrane potential dye fluorescence; maximal acetylcholine challenge after compound addition; signal change vs control, % at 10 µM; actives 31% (n = 920);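 active means membrane potential signal moving either way by over 3 SD of the maximum-effect control, in both duplicate plates, meaning non-specific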
HEK293 MPD ctr-1: parental HEK293 nonspecific activity of TRPC6 inhibitors; membrane potential signal change, % at 10 µM; AID 2780; shares compounds with TRPC6 inh; actives 60% (n = 920); parental HEK293 membrane potential dye fluorescence;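 active means membrane potential signal shifting up or down by more than 3 SD of buffer-only wells, on both duplicate plates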
HEK293 MPD ctr-2: checks TRPC6 modulator effects in parental HEK293 cells | shares compounds with TRPC6 inh | actives 51% (n = 2,400) | membrane potential signal change, % at 10 µM | membrane potential dye fluorescence | AID 488924;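 active means membrane potential signal moves up or down beyond 5 SD from buffer-only wells, on both duplicate plates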
HEK293 MPD ctr 2-2: parental HEK293 nonspecific activity of TRPC6 modulators, second screen. shares compounds with TRPC6 inh. membrane potential dye fluorescence; after compound, maximal acetylcholine stimulation. inhibition, % at 10 µM. actives 14% (n = 2,400). AID 488926;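 active means membrane potential signal drops by more than 5 SD from the mean control signal, in both duplicate plates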
TRPC4 ctr mod: mouse TRPC4 off-target activity of TRPC6 modulators. actives 69% (n = 2,400). percent change from control (negative = decrease, positive = increase), % at 10 µM. shares compounds with TRPC6 inh. HEK293 TRPC4/mu-opioid, membrane potential fluorescence. AID 488927;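 active means membrane potential signal moved up or down beyond 5 SD of buffer control wells, in both duplicate plates, actives on both sides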
TRPC4/MOR inh 2: second check of whether TRPC6 modulators also affect mouse TRPC4 | shares compounds with TRPC6 inh | HEK293 TRPC4/mu-opioid, membrane potential dye fluorescence; stimulated with maximal-effect DAMGO | inhibition, % at 10 µM | actives 55% (n = 2,400) | AID 488928;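 active means drop in membrane potential signal beyond 5 SD of the control wells in both duplicate plates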;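 further: TRPC4 counter screen for TRPC6 hits run under conditions tuned for TRPC6 not TRPC4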
TRPC6 inh conf: mouse TRPC6 inhibitor confirmation; shares compounds with TRPC6 inh; HEK293-TRPC6, membrane potential dye, ACh-evoked depolarization; inhibition, % at 10 µM; actives 43% (n = 3,300); AID 488960;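 active means fluorescence ratio falls more than 5 SD below the full-stimulation control mean, in both duplicate runs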;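 further: integrated fluorescence ratio of peak minus minimum over baseline after agonist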
TRPC6 act confirm: mouse TRPC6 activator confirmation; shares compounds with TRPC6 inh; activation, % at 10 µM; HEK293-TRPC6 membrane potential dye fluorescence, FDSS; actives 11% (n = 2,800);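 active means ratio signal rise beyond 5 SD above unstimulated control wells' mean, seen in both duplicate runs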
Of the large screens only hits and unclear results are named; the others gave an inactive call (follow-up assays come after a bar, where shown). Compounds with a hit are over-represented: about 2.3% of the library has one in this group of screens.

COc1cccc(-c2nn(CCC#N)cc2C(=O)Nc2ccccc2Cl)c1	none
COc1cccc(O)c1CN1CCCC(C(=O)c2ccccc2SC)C1 (stereo not drawn)	TRPC6 inh -5.6 | HEK293 MPD ctr-2 192% | HEK293 MPD ctr 2-2 inactive | TRPC4 ctr mod 26% | TRPC4/MOR inh 2 54% | TRPC6 inh conf inactive
N#Cc1c(N2CCNCC2)nc(-c2ccco2)c2c1CCCC2	TRPC6 inh -7.8 | TRPC4 spec 2 28% | TRPC4 spec -14% | HEK293 MPD ctr 2-1 inactive | HEK293 MPD ctr-1 -228% | TRPC6 inh conf 58% | TRPC6 act confirm inactive
COc1cc2c(cc1O)C[C@H]1NCCc3cc4c(c-2c31)OCO4	TRPC6 inh -9.1 | TRPC4 spec 2 70% | TRPC4 spec -28% | HEK293 MPD ctr 2-1 inactive | HEK293 MPD ctr-1 -398% | TRPC6 inh conf 53% | TRPC6 act confirm inactive
c1ccc(C(OCCN2CCNCC2)c2ccccc2)cc1	none
Cc1cccc(NC(=O)[C@@H](NC(=O)N2C[C@H]3C[C@@H](C2)c2cccc(=O)n2C3)C(C)C)c1	none
CCc1cc(=O)oc2cc(OCC(=O)N3C[C@H]4C[C@@H](C3)c3cccc(=O)n3C4)ccc12	none
OC(Cn1c2ccccc2c2ccccc21)C[n+]1cccc2ccccc21 (stereo not drawn)	TRPC6 inh -6.7 | TRPC4 spec 2 inactive | TRPC4 spec -28% | HEK293 MPD ctr 2-1 inactive | HEK293 MPD ctr-1 -334% | TRPC6 inh conf 59% | TRPC6 act confirm inactive
C[C@H]1OC[C@@H](C[N+](C)(C)C)O1	TRPC4 agonist 88, TRPC6 inh -6.7 | TRPC4 spec 2 inactive | TRPC4 spec 34% | HEK293 MPD ctr 2-1 inactive | HEK293 MPD ctr-1 4.8% | TRPC6 inh conf 70%
CN1CCN(c2nc3c(c(=O)[nH]2)CCC3)CC1	none
Cc1c(C)c2ccc(OCC(=O)N3C[C@H]4C[C@@H](C3)c3cccc(=O)n3C4)cc2oc1=O	none
CCCc1cc(=O)oc2cc(OCC(=O)N3C[C@H]4C[C@@H](C3)c3cccc(=O)n3C4)ccc12	none
COc1ccccc1C1CC2CCC(C1OC(C)=O)N2Cc1ccccc1 (stereo not drawn)	none
COc1cc(/C=C/[N+](=O)[O-])ccc1O	none
Cc1ccc(CNC2=NCCS2)cc1	none
O=[N+]([O-])c1ccc(N2CCNCC2)cc1NCc1ccco1	none
